Inhibition data for nine molecules are collected here from ChEMBL document CHEMBL1165965, “Synthesis and structure-activity relationships of 1,2,3,4-tetrahydropyrido[2,3-b]pyrazines as potent and selective inhibitors of the anaplastic lymphoma kinase” (Bioorg Med Chem, 2010).

By inhibition is commonly meant the relative decrease from the control value, in per cent. A higher inhibition goes with strong suppression.

Assay [1] concerns the target MAP kinase-activated protein kinase 2 (Homo sapiens) (UniProt P49137). Put plainly: Inhibition of MAPKAPK2 at 1 uM.
Assay [2] has as its target T1, MAP kinase-activated protein kinase 5 (Homo sapiens) (UniProt Q8IW41).
T1 sequence (whole entry): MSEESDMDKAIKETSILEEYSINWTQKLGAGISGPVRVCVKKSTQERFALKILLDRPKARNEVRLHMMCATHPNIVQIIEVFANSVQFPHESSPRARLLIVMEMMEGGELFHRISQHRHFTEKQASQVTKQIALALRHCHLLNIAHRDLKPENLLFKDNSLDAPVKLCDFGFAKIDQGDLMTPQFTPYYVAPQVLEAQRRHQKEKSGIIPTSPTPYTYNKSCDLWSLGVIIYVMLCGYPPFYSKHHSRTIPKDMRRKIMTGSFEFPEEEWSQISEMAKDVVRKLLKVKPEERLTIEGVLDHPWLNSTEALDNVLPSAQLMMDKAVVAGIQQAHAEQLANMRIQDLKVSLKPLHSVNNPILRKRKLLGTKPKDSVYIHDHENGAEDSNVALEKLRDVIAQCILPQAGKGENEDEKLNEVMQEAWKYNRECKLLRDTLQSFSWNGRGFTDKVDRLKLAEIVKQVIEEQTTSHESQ
Put plainly: Inhibition of MAPKAPK5 at 1 uM.

Assay [3] has as its target Myosin light chain kinase 2, skeletal/cardiac muscle (Homo sapiens) (UniProt Q9H1R3). In words: Inhibition of MYLK2 at 1 uM.
In assay [4] the target is Serine/threonine-protein kinase NIM1 (Homo sapiens) (UniProt Q8IY84). Put plainly: Inhibition of NIM1 at 1 uM.
The target of assay [5] is Cyclin-dependent kinase 14 (Homo sapiens) (UniProt O94921). Put plainly: Inhibition of PFTK1 at 1 uM.
Assay [6] deals with Serine/threonine-protein kinase pim-2 (Homo sapiens) (UniProt Q9P1W9). In words: Inhibition of PIM2 at 1 uM.
Assay [7] concerns the target Phosphatidylinositol 4-phosphate 5-kinase type-1 alpha (Homo sapiens) (UniProt Q99755). In words: Inhibition of PIP5K1A at 1 uM.
Assay [8] addresses Serine/threonine-protein kinase SIK2 (Homo sapiens) (UniProt Q9H0K1). In words: Inhibition of SIK2 at 1 uM.
Assay [9] deals with T2, TGF-beta receptor type-1 (Homo sapiens) (UniProt P36897).
T2 sequence (whole entry): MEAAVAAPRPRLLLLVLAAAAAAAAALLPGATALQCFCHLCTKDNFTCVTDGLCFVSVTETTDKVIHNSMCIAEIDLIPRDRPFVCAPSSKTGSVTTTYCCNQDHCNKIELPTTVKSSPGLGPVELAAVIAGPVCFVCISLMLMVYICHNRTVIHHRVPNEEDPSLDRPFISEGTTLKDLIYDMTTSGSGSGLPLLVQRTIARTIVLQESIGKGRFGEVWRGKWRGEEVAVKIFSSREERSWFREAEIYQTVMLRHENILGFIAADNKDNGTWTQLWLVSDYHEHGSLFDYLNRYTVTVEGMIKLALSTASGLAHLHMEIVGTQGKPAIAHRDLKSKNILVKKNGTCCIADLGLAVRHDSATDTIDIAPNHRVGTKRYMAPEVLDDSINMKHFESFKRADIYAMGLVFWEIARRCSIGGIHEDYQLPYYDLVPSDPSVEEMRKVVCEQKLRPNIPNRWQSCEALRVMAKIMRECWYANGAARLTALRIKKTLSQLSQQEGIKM
Put plainly: Inhibition of TGFBR1 at 1 uM.

Assay [10] deals with Non-receptor tyrosine-protein kinase TYK2 (Homo sapiens) (UniProt P29597). Put plainly: Inhibition of TYK2 JH2 pseudokinase domain at 1 uM.
In assay [11] the target is Serine/threonine-protein kinase 32C (Homo sapiens) (UniProt Q86UX6). In words: Inhibition of YANK3 at 1 uM.
For assay [12], the target named is Epithelial discoidin domain-containing receptor 1 (Homo sapiens) (UniProt Q08345). In words: Inhibition of DDR1 at 1 uM. Put shortly:
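Single-concentration screen using Ambit Bioscience KINOMEscan technology across a panel of 250–400 kinases. Per-kinase inhibition from this screen was summarized as S(90), the fraction of kinases inhibited by more than 90%.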

The test system of assay [13] is Epidermal growth factor receptor (Homo sapiens), P00533 [L858R,T790M]. Put plainly: Inhibition of EGFR L858R, T790M mutant at 1 uM. In kind it is protein assay.
In assay [14] the target is T3, Mitogen-activated protein kinase 15 (Homo sapiens) (UniProt Q8TD08).
T3 sequence (whole entry): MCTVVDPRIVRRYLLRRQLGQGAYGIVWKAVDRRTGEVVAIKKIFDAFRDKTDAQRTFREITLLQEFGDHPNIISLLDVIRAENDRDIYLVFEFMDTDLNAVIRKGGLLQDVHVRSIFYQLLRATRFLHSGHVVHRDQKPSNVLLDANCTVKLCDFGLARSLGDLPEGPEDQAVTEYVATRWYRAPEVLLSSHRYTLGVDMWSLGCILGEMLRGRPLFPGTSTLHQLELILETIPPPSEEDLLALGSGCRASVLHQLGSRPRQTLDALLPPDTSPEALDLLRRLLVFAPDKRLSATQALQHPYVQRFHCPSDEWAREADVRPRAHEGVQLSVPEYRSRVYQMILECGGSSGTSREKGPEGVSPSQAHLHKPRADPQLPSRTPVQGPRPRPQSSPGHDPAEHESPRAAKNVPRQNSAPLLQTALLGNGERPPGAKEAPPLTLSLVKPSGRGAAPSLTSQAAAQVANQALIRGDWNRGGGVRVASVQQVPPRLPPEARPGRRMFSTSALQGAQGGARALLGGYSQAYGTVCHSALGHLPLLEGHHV
In words: Inhibition of ERK8 at 1 uM.

The target in assay [15] is Tyrosine-protein kinase Fyn (Homo sapiens) (UniProt P06241). In words: Inhibition of FYN at 1 uM. The method, boiled down: (§1)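 Single-concentration screen on the Ambit KINOMEscan platform, run against a panel of 250–400 kinases. Per-kinase inhibition was also summarized as S(90), the fraction of kinases inhibited by more than 90%.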
In assay [16] the target is Glycogen synthase kinase-3 beta (Homo sapiens) (UniProt P49841). In words: Inhibition of GSK3B at 1 uM. The method, boiled down:
as §1

Assay [17] concerns the target Homeodomain-interacting protein kinase 1 (Homo sapiens) (UniProt Q86Z02). In words: Inhibition of HIPK1 at 1 uM. The method, boiled down: as §1

MAP kinase-activated protein kinase 2 (Homo sapiens), sequence (P49137 whole entry, looked up): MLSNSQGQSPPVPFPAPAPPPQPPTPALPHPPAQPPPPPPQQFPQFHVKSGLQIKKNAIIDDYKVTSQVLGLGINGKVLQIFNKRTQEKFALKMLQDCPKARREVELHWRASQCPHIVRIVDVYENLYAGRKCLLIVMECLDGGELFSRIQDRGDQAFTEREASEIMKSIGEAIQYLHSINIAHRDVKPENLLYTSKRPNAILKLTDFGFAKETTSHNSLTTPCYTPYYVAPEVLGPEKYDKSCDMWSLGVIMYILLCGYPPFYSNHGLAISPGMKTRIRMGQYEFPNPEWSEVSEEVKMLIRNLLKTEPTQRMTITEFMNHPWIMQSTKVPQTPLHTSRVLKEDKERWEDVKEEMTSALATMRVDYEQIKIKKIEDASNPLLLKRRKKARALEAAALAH
Tyrosine-protein kinase Fyn (Homo sapiens), sequence (P06241 2-537 limits assumed): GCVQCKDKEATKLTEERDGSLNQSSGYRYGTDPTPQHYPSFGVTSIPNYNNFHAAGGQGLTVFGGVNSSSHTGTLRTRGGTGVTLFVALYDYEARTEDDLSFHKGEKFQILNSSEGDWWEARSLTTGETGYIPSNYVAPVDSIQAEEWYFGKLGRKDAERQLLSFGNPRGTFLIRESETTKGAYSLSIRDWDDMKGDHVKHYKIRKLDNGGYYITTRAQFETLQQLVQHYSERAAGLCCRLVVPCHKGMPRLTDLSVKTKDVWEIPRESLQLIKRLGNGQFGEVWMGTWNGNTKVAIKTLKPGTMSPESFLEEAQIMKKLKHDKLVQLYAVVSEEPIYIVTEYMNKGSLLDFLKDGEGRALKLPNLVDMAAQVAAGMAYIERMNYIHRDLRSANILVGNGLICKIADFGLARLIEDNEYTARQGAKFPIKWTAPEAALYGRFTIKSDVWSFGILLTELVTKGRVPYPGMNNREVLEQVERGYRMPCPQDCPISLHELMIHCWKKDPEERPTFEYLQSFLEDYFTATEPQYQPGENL
Epithelial discoidin domain-containing receptor 1 (Homo sapiens), sequence (Q08345 whole entry, the tested form may be a part): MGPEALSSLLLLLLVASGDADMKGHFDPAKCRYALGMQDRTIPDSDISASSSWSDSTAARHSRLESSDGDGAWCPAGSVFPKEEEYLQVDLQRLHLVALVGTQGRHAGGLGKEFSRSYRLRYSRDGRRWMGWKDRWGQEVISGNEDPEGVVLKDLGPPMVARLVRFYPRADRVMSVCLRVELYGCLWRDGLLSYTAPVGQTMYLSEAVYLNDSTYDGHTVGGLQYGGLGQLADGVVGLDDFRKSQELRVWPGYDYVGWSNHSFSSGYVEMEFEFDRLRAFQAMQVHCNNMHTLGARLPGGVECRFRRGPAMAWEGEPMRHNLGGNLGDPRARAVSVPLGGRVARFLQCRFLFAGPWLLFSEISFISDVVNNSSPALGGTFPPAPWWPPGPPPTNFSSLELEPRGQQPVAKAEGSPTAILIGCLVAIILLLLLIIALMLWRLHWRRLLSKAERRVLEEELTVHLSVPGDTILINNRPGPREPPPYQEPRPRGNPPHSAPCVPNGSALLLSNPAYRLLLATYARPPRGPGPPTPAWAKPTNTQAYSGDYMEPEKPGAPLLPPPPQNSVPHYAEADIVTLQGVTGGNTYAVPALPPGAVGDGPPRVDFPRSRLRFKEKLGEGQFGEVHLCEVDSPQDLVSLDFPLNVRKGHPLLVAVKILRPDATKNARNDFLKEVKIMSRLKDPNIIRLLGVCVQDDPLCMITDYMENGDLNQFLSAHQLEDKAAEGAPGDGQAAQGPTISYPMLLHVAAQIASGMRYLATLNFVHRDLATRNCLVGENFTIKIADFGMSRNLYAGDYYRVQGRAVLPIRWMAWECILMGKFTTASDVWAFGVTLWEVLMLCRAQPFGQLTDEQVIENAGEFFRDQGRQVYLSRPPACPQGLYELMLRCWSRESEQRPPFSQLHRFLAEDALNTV
Cyclin-dependent kinase 14 (Homo sapiens), sequence (O94921 whole entry): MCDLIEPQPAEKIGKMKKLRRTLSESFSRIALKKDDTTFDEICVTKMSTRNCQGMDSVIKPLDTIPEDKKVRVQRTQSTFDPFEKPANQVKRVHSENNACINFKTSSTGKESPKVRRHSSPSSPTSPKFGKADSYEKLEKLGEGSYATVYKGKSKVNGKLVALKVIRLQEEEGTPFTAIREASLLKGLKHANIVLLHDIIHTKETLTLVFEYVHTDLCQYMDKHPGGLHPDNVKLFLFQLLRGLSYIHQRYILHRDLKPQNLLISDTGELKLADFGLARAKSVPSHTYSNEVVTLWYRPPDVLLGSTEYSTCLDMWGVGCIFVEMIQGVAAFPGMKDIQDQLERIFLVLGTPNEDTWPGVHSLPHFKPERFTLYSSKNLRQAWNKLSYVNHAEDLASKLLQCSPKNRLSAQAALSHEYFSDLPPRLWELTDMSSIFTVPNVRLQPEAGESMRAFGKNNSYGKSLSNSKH
Serine/threonine-protein kinase pim-2 (Homo sapiens), sequence (Q9P1W9 whole entry, looked up): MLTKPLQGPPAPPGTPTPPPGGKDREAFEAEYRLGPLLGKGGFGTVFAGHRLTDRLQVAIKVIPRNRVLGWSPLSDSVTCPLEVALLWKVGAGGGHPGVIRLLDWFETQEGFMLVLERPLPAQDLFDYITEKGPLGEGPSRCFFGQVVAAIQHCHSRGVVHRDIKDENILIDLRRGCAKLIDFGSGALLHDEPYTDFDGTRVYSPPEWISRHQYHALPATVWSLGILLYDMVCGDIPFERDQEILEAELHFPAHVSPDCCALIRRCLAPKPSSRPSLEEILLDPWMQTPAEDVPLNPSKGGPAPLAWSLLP
Non-receptor tyrosine-protein kinase TYK2 (Homo sapiens), sequence (P29597 whole entry, the tested form may be a part): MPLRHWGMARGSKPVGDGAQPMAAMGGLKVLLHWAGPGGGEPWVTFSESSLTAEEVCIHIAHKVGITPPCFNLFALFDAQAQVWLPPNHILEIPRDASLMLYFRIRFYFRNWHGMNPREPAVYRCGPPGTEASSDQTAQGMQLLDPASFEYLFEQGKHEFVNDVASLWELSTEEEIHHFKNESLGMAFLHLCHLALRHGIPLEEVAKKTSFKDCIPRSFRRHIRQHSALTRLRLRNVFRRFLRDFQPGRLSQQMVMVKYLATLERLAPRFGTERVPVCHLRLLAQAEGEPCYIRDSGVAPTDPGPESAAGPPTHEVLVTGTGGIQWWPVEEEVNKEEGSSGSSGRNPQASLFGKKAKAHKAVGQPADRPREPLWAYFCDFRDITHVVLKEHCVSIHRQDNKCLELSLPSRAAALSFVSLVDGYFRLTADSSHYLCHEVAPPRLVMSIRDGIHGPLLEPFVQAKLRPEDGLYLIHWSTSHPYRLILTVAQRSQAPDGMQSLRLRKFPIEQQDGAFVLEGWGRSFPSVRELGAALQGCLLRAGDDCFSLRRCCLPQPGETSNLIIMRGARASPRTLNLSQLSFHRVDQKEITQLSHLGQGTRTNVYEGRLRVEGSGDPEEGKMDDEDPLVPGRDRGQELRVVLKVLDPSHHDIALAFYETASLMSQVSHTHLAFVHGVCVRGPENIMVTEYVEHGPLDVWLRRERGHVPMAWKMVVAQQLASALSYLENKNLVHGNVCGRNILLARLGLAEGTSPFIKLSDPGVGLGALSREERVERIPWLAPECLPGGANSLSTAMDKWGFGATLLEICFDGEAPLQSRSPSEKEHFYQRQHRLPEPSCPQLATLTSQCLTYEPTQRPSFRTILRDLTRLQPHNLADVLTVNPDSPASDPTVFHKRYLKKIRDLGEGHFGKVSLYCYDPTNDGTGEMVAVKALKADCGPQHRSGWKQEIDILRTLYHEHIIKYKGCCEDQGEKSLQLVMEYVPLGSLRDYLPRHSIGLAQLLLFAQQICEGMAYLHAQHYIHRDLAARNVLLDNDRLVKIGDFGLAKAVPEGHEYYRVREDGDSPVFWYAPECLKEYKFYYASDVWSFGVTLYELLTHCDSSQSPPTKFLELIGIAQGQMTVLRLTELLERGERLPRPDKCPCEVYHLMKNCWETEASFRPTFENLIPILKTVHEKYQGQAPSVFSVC
Epidermal growth factor receptor (Homo sapiens), P00533 [L858R,T790M], sequence (P00533 whole entry T790M/L858R, looked up): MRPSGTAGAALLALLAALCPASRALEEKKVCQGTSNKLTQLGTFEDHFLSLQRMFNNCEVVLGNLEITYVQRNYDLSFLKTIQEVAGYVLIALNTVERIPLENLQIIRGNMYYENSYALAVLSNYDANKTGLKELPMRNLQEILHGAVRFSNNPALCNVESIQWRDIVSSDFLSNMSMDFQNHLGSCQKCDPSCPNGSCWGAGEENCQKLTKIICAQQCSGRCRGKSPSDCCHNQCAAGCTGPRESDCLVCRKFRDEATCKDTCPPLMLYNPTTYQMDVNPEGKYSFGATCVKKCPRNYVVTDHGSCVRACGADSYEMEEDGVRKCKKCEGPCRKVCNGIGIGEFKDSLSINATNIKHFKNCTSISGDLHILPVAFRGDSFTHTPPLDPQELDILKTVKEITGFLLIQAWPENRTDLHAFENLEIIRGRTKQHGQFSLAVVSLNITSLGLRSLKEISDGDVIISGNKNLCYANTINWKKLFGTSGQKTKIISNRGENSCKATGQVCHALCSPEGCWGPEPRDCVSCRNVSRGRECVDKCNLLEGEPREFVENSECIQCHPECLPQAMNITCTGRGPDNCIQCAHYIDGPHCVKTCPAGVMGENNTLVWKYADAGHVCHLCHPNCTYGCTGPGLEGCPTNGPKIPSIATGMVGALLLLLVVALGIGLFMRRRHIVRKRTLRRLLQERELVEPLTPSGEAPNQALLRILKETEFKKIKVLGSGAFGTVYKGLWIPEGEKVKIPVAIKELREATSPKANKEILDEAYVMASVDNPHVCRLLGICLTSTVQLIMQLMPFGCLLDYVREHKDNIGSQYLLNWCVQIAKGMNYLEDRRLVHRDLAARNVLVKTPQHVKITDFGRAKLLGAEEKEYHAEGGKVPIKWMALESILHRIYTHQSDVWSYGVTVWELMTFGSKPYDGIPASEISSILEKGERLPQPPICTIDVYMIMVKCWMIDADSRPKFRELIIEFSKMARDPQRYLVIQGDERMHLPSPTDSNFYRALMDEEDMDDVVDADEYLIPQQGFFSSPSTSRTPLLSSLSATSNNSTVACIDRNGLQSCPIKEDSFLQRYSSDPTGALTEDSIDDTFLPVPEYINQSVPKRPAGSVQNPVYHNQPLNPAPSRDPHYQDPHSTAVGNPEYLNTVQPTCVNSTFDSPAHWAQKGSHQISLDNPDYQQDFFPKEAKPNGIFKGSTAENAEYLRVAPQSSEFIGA

On to `FC(F)(F)c1ccc(Cl)cc1CN1CCNc2ncc(-c3ccnc(N4CCNCC4)c3)cc21`, for which the inhibition in assay [1], in assay [2], in assay [3], in assay [4], in assay [5] and in [6] was below 50% in each case. The inhibition in [7] was below 50%; in [8] it was 75%; in assay [9], below 50%; in assay [10], below 50%; in [11], below 50%; in [12] it was 96%. Moreover, the inhibition in assay [13], in [14], in assay [15], in [16] and in assay [17] was below 50% throughout.

With `CN1CCN(c2ccc(-c3cnc4c(c3)N(Cc3cc(F)ccc3F)CCN4)cn2)CC1`, the inhibition in [1], in assay [2], in assay [3], in assay [4], in [5] and in assay [6] was below 50% throughout. In addition, the inhibition in assay [7], in assay [8], in assay [9], in [10], in assay [11] and in [12] was below 50% in each case. Besides, the inhibition in assay [13] is below 50%; in assay [14], below 50%; in assay [15] it was below 50%; in assay [16], below 50%; in [17] it was 72.2%.

Turning to `CN1CCN(c2ccc(-c3cnc4c(c3)N(Cc3cc(Cl)ccc3Cl)CCN4)cn2)CC1`, the inhibition in [1], in assay [2], in [3], in assay [4], in assay [5] and in assay [6] was below 50% throughout. Moreover, the inhibition in [7], in [8], in assay [9], in assay [10], in assay [11] and in [12] was below 50% throughout. Besides, the inhibition in [13], in assay [14], in [15], in assay [16] and in assay [17] was below 50% throughout.

With `O=C(O)c1ccc(-c2cnc3c(c2)N(Cc2cc(Cl)ccc2C(F)(F)F)CCN3)cc1`, the inhibition in assay [3], in [6], in assay [7], in assay [9], in assay [11] and in assay [12] was below 50% each time. Moreover, the inhibition in assay [15], in assay [16] and in [17] was below 50% each time.

Consider `CN1CCN(c2ccc(-c3cnc4c(c3)N(Cc3cc(Cl)ccc3C(F)(F)F)CCN4)cn2)CC1`, for which the inhibition in assay [1], in [2], in [3], in assay [4], in assay [5] and in [6] was below 50% in each case. Moreover, the inhibition in [7], in assay [8], in assay [9], in assay [10], in [11] and in [12] was below 50% throughout. For the same molecule, the inhibition in assay [13], in assay [14], in [15], in assay [16] and in [17] was below 50% throughout.

On to `COC1CCN(C(=O)c2ccc(-c3cnc4c(c3)N(Cc3cc(Cl)ccc3C(F)(F)F)CCN4)cc2)CC1`, for which the inhibition in assay [3], in assay [6], in [7], in [8], in assay [9] and in assay [11] was below 50% throughout. Also, the inhibition in assay [12], in assay [15], in [16] and in [17] was below 50% each time.

In the case of `O=C(c1ccc(-c2cnc3c(c2)N(Cc2cc(Cl)ccc2C(F)(F)F)CCN3)cc1)N1CCC(N2CCCC2)CC1`, the inhibition in assay [3], in [6], in assay [7], in assay [8], in assay [9] and in assay [11] was below 50% throughout. For the same molecule, the inhibition is 84% in assay [12], below 50% in assay [15], below 50% in [16] and below 50% in [17].

With `CN1CCN(c2ccc(-c3cnc4c(c3)N(Cc3c(F)ccc(F)c3Cl)CCN4)cn2)CC1`, the inhibition in [1], in assay [2], in assay [3], in [4], in assay [5] and in assay [6] was below 50% in each case. Further, the inhibition in assay [7], in [8], in assay [9], in assay [10], in assay [11] and in assay [12] was below 50% in each case. The inhibition was below 50% in assay [13]; below 50% in assay [14]; below 50% in [15]; below 50% in assay [16]; 70% in [17].

Take `O=C(c1ccc(-c2cnc3c(c2)N(Cc2cc(Cl)ccc2C(F)(F)F)CCN3)cc1)N1CCCCC1`: the inhibition in assay [3], in assay [6], in [7], in assay [9], in assay [11] and in assay [12] was below 50% each time. In addition, the inhibition in [15], in assay [16] and in [17] was below 50% in each case.
